{
  "source": "ChEMBL document CHEMBL1158347",
  "about": "“Substituted quinazolines, part 3. Synthesis, in vitro antitumor activity and molecular modeling study of certain 2-thieno-4(3H)-quinazolinone analogs” (2009)",
  "type_in_all_cases": "functional",
  "key": {"NSCLC": {"tested_on": "NSCLC", "experiment": "Growth inhibition of human NSCLC cells after 48 hrs", "in_short": "(§1)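 NCI in vitro disease-oriented human tumor cell line screen. Compounds passing a one-dose primary assay (MCF-7, NCI-H460, SF-268; pass = growth of any line reduced to 32% or less) were tested on the 60-line panel over a 5-log dose range. Compounds were dissolved in DMSO, with under 1% DMSO in final dilutions, and tested in duplicate at 6×10^4 cells/ml. Cells were incubated at 37 °C in 5% CO2 for 48 h, then diluted 10-fold in saline and counted with a Coulter counter, with counts corrected for dilution. Controls held PBS/DMSO at identical dilutions. GI50 was reported per line and as subpanel/full-panel mean-graph midpoint.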"}, "[1]": {"experiment": "Growth inhibition of human Colon cancer cells after 48 hrs", "conditions": "Cancer cell lines", "in_short": "as §1"}, "CCRF-CEM": {"tested_on": "CCRF-CEM", "experiment": "Growth inhibition of human CCRF-CEM cells after 48 hrs", "in_short": "as §1"}, "SF-539": {"tested_on": "SF-539", "experiment": "Growth inhibition of human SF539 cells after 48 hrs", "conditions": "SF-539, 48 h", "in_short": "as §1"}, "UACC-257": {"tested_on": "UACC-257", "experiment": "Growth inhibition of human UACC257 cells after 48 hrs", "conditions": "UACC-257, 48 h", "in_short": "as §1"}, "[2]": {"experiment": "Growth inhibition of human melanoma cells after 48 hrs", "conditions": "Melanoma cell", "in_short": "as §1"}, "[3]": {"experiment": "Growth inhibition of human CNS cancer cells after 48 hrs", "conditions": "Cancer cell lines", "in_short": "as §1"}, "RPMI-8226": {"tested_on": "RPMI-8226", "experiment": "Growth inhibition of human RPMI8226 cells after 48 hrs", "conditions": "RPMI-8226, 48 h", "in_short": "as §1"}, "SK-MEL-2": {"tested_on": "SK-MEL-2", "experiment": "Growth inhibition of human SK-MEL-2 cells after 48 hrs", "conditions": "SK-MEL-2, 48 h", "in_short": "as §1"}, "MCF7": {"tested_on": "MCF7", "experiment": "Growth inhibition of human MCF7 cells after 48 hrs", "conditions": "MCF7, 48 h", "in_short": "as §1"}, "K562": {"tested_on": "K562", "experiment": "Growth inhibition of human K562 cells after 48 hrs", "conditions": "K562, 48 h", "in_short": "as §1"}, "[4]": {"experiment": "Growth inhibition of human prostate cancer cells after 48 hrs", "conditions": "Cancer cell lines", "in_short": "as §1"}, "HL-60(TB)": {"tested_on": "HL-60(TB)", "experiment": "Growth inhibition of human HL-60(TB) cells after 48 hrs", "conditions": "HL-60, 48 h", "in_short": "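NCI 60-cell-line screen over a 5-log dose range. Compounds were dissolved in DMSO, final DMSO under 1%. Duplicate wells were seeded at 6×10^4 cells/ml, with PBS/DMSO vehicle controls at identical dilutions. Cells were incubated 48 h at 37 °C in humidified 5% CO2, diluted 10-fold in saline, and counted by Coulter counter with dilution correction. GI50 read-out.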"}, "T47D": {"tested_on": "T47D", "experiment": "Growth inhibition of human T47D cells after 48 hrs", "in_short": "as §1"}, "[5]": {"experiment": "Growth inhibition of human breast cancer cells after 48 hrs", "conditions": "Cancer cell lines", "in_short": "as §1"}, "[6]": {"experiment": "Growth inhibition of human ovarian cancer cells after 48 hrs", "conditions": "Cancer cell lines", "in_short": "as §1"}, "[7]": {"experiment": "Growth inhibition of human leukemia cells after 48 hrs", "conditions": "Leukemia cell", "in_short": "as §1"}, "[8]": {"experiment": "Growth inhibition of human renal cancer cells after 48 hrs", "conditions": "Cancer cell lines", "in_short": "as §1"}, "[9]": {"conditions": "read-out: LC50 (the source's name)"}},
  "data": [
    {"smiles": "O=S(=O)(Nc1nccs1)c1ccc(Nc2nc(-c3cccs3)nc3ccc(I)cc23)cc1", "values": [
      {"measurement": "GI50", "setting": "NSCLC", "value": 23.3, "unit": "µM"},
      {"measurement": "LC50 (concentration killing 50% of cells)", "setting": "NSCLC", "value": 92.4, "unit": "µM"},
      {"measurement": "TGI", "setting": "NSCLC", "value": 65.2, "unit": "µM"},
      {"measurement": "GI50", "setting": "[1]", "value": 24.3, "unit": "µM"},
      {"measurement": "LC50", "setting": "[1]", "value": 87.3, "unit": "µM"},
      {"measurement": "TGI", "setting": "[1]", "value": 61.1, "unit": "µM"},
      {"measurement": "GI50", "setting": "CCRF-CEM", "value": 2000, "unit": "nM"},
      {"measurement": "TGI", "setting": "CCRF-CEM", "value": 4, "unit": "µM"},
      {"measurement": "CC50", "setting": "CCRF-CEM; [9]", "value": 9, "unit": "µM"},
      {"measurement": "GI50", "setting": "SF-539", "value": 32, "unit": "µM"},
      {"measurement": "TGI", "setting": "SF-539", "value": 60, "unit": "µM"},
      {"measurement": "CC50", "setting": "SF-539; [9]", "value": "> 100", "unit": "µM"},
      {"measurement": "GI50", "setting": "UACC-257", "value": 40, "unit": "nM"},
      {"measurement": "LC50", "setting": "UACC-257", "value": 95, "unit": "µM"},
      {"measurement": "TGI", "setting": "UACC-257", "value": 28, "unit": "µM"},
      {"measurement": "GI50", "setting": "[2]", "value": 18.9, "unit": "µM"},
      {"measurement": "LC50 (lethal concentration 50%)", "setting": "[2]", "value": 92.1, "unit": "µM"},
      {"measurement": "TGI", "setting": "[2]", "value": 45.5, "unit": "µM"},
      {"measurement": "GI50", "setting": "[3]", "value": 27.7, "unit": "µM"},
      {"measurement": "TGI", "setting": "[3]", "value": 68.3, "unit": "µM"},
      {"measurement": "GI50", "setting": "RPMI-8226", "value": 1000, "unit": "nM"},
      {"measurement": "TGI", "setting": "RPMI-8226", "value": 3000, "unit": "nM"},
      {"measurement": "CC50", "setting": "RPMI-8226; [9]", "value": 8, "unit": "µM"},
      {"measurement": "GI50", "setting": "SK-MEL-2", "value": 22, "unit": "µM"},
      {"measurement": "LC50", "setting": "SK-MEL-2", "value": "> 100", "unit": "µM"},
      {"measurement": "TGI", "setting": "SK-MEL-2", "value": 47, "unit": "µM"},
      {"measurement": "GI50", "setting": "MCF7", "value": 26, "unit": "µM"},
      {"measurement": "TGI", "setting": "MCF7", "value": "> 100", "unit": "µM"},
      {"measurement": "CC50", "setting": "MCF7; [9]", "value": "> 100", "unit": "µM"},
      {"measurement": "GI50", "setting": "K562", "value": 38, "unit": "µM"},
      {"measurement": "LC50 (concentration killing 50% of cells)", "setting": "K562", "value": "> 100", "unit": "µM"},
      {"measurement": "TGI", "setting": "K562", "value": "> 100", "unit": "µM"},
      {"measurement": "GI50", "setting": "[4]", "value": 13.9, "unit": "µM"},
      {"measurement": "TGI", "setting": "[4]", "value": 35.9, "unit": "µM"},
      {"measurement": "CC50", "setting": "[4]; [9]", "value": 73, "unit": "µM"},
      {"measurement": "GI50", "setting": "HL-60(TB)", "value": 32, "unit": "µM"},
      {"measurement": "TGI", "setting": "HL-60(TB)", "value": 80, "unit": "µM"},
      {"measurement": "CC50", "setting": "HL-60(TB); [9]", "value": "> 100", "unit": "µM"},
      {"measurement": "GI50", "setting": "T47D", "value": 15, "unit": "µM"},
      {"measurement": "LC50", "setting": "T47D", "value": "> 100", "unit": "µM"},
      {"measurement": "TGI", "setting": "T47D", "value": 51, "unit": "µM"},
      {"measurement": "GI50", "setting": "[5]", "value": 25.9, "unit": "µM"},
      {"measurement": "TGI", "setting": "[5]", "value": 74.9, "unit": "µM"},
      {"measurement": "GI50", "setting": "[6]", "value": 25.8, "unit": "µM"},
      {"measurement": "TGI", "setting": "[6]", "value": 68.9, "unit": "µM"},
      {"measurement": "GI50", "setting": "[7]", "value": 21.7, "unit": "µM"},
      {"measurement": "TGI", "setting": "[7]", "value": 59.2, "unit": "µM"},
      {"measurement": "CC50", "setting": "[7]; [9]", "value": 69.4, "unit": "µM"},
      {"measurement": "GI50", "setting": "[8]", "value": 28.3, "unit": "µM"},
      {"measurement": "TGI", "setting": "[8]", "value": 79.6, "unit": "µM"}
    ]}
  ]
}
